According to ChEMBL document CHEMBL1136274 (Bioorg Med Chem Lett, 2003):

Legend:
[1] = target: T1, Sphingosine 1-phosphate receptor 4 (Homo sapiens, UniProt O95977); assay: In vitro binding affinity towards human Sphingosine 1-phosphate receptor 4 expressed in HEK293T cells using [gamma-35S]-GTP as radioligand; format: cell-based, HEK-293T
T1 sequence (O95977 whole entry): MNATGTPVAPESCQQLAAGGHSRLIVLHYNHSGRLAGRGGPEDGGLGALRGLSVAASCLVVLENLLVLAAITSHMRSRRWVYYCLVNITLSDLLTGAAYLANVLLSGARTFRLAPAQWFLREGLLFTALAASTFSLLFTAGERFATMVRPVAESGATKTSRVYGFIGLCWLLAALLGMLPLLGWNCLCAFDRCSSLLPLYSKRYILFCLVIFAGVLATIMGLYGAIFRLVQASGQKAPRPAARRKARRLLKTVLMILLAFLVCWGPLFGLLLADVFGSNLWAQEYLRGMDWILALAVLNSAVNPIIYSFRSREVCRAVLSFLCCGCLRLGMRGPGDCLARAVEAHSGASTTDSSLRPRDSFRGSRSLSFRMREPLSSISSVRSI

[2] = target: Sphingosine 1-phosphate receptor 5 (Homo sapiens, UniProt Q9H228); assay: In vitro binding affinity towards human Sphingosine 1-phosphate receptor 5 expressed in HEK293T cells using [gamma-35S]-GTP as radioligand; format: cell-based, HEK-293T
Sphingosine 1-phosphate receptor 5, sequence (Q9H228 whole entry): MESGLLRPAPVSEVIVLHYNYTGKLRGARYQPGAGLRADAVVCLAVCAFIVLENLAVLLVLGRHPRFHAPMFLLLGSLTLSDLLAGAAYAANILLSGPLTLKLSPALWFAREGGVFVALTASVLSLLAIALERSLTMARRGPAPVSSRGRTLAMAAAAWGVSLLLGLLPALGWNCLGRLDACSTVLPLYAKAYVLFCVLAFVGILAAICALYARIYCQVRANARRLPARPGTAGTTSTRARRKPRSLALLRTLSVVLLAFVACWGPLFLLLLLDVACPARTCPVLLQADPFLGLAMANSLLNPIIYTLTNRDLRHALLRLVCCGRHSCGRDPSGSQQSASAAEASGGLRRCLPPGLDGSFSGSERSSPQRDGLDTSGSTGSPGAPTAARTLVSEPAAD

[3] = target: T2, Sphingosine 1-phosphate receptor 2 (Homo sapiens, UniProt O95136); assay: In vitro binding affinity towards human Sphingosine 1-phosphate receptor 2 expressed in HEK293T cells using [gamma-35S]-GTP as radioligand; Not active; format: cell-based; settings: hek-293t
T2 sequence (O95136 whole entry): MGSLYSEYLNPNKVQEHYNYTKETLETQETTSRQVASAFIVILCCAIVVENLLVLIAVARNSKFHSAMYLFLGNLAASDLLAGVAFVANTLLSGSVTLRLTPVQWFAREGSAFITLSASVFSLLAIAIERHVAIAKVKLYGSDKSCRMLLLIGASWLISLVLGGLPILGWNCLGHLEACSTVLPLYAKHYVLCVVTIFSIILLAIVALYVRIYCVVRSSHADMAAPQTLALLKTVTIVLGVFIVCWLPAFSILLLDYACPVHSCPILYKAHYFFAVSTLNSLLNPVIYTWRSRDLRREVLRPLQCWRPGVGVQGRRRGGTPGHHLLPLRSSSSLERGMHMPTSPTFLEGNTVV

[4] = target: T3, Sphingosine 1-phosphate receptor 3 (Homo sapiens, UniProt Q99500); assay: In vitro binding affinity towards human Sphingosine 1-phosphate receptor 3 expressed in HEK293T cells using [gamma-35S]-GTP as radioligand; Not active; format: cell-based; settings: hek-293t
T3 sequence (Q99500 whole entry): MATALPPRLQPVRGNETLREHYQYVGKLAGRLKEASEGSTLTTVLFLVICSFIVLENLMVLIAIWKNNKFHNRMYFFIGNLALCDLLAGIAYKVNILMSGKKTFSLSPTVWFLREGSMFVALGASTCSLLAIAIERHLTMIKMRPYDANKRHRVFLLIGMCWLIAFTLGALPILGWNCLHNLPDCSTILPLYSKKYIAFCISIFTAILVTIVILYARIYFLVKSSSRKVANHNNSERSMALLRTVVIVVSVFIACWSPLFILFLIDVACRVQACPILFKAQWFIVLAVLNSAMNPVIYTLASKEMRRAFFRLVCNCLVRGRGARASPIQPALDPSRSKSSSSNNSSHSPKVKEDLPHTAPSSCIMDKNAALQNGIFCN

[5] = target: T4, Sphingosine 1-phosphate receptor 1 (Homo sapiens, UniProt P21453); assay: In vitro binding affinity towards human Sphingosine 1-phosphate receptor 1 expressed in HEK293T cells using [gamma-35S]-GTP as radioligand; format: cell-based, HEK-293T
T4 sequence (P21453 whole entry): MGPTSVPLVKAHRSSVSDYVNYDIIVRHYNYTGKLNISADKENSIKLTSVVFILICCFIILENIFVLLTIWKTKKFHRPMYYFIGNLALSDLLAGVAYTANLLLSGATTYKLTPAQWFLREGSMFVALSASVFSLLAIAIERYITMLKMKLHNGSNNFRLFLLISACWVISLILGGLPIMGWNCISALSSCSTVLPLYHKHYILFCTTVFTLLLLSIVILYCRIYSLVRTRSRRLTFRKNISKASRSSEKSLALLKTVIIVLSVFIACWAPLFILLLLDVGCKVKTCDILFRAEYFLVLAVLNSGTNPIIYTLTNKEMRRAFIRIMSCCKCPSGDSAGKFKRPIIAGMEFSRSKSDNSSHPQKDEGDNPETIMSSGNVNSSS

[6] = target: T3, Sphingosine 1-phosphate receptor 3; assay: In vitro binding affinity towards human Sphingosine 1-phosphate receptor 3 expressed in HEK293T cells using [gamma-35S]-GTP as radioligand; format: cell-based, HEK-293T
[7] = target: T2, Sphingosine 1-phosphate receptor 2; assay: In vitro binding affinity towards human Sphingosine 1-phosphate receptor 2 expressed in HEK293T cells using [gamma-35S]-GTP as radioligand; format: cell-based, HEK-293T
[8] = target: T3, Sphingosine 1-phosphate receptor 3; assay: In vitro binding affinity towards human S1P3 receptor expressed in HEK293T cells using [gamma-35S]-GTP as radioligand; format: cell-based, HEK-293T
[9] = target: T1, Sphingosine 1-phosphate receptor 4; assay: In vitro binding affinity towards human Sphingosine 1-phosphate receptor 4 expressed in HEK293T cells using [gamma-35S]-GTP as radioligand (Experiment 2); format: cell-based, HEK-293T
Summary of the method: (§1)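 Membranes were incubated with test lipid in pH 7.5 buffer (HEPES 50 mM, NaCl 100 mM, MgCl2 5 mM) containing saponin, GDP and 0.1 nM [γ-35S]GTP for 30 min at 30 °C. Bound label was separated by GF/C filtration and counted by scintillation. EC50 is the mean of three experiments.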

[10] = target: T3, Sphingosine 1-phosphate receptor 3; assay: In vitro binding affinity towards human Sphingosine 1-phosphate receptor 3 expressed in HEK293T cells using [gamma-35S]-GTP as radioligand (Experiment 2); format: cell-based, HEK-293T; summary of the method: as §1
[11] = target: T4, Sphingosine 1-phosphate receptor 1; assay: In vitro binding affinity towards human Sphingosine 1-phosphate receptor 1 expressed in HEK293T cells using [gamma-35S]-GTP as radioligand. (Experiment 2); format: cell-based, HEK-293T; summary of the method: as §1

Row | Structure (SMILES) | EC50 [1] [nM] | EC50 [2] [nM] | EC50 [3] | EC50 [5] [nM] | EC50 [6] [nM] | also measured
1 | CCCCCCCCCCCCCCCCNC(=O)[C@@H](N)COP(=O)(O)O | – | – | – | – | – | EC50 [7]: > 5000 nM
2 | CCCCCCCCCCCCc1ccc(NC(=O)[C@H](N)COP(=O)(O)O)cc1.O=C(O)C(F)(F)F | 1400 | 160 | Not Active | 130 | 740 | –
3 | CCCCCCc1ccc(NC(=O)[C@@H](N)COP(=O)(O)O)cc1.O=C(O)C(F)(F)F | 1500 | 55 | Not Active | 550 | – | EC50 [4]: Not Active
4 | CCCCCCCCCCCCC/C=C/[C@@H](O)[C@@H](N)COP(=O)(O)O | – | – | – | – | – | EC50 [9]: 270 nM; EC50 [10]: 8.7 nM; EC50 [11]: 4.5 nM
5 | CCCCCCCCCCc1ccc(NC(=O)[C@H](N)COP(=O)(O)O)cc1.O=C(O)C(F)(F)F | 450 | 41 | Not Active | 8.6 | 89 | –

Second part, led by results:

Row | EC50 [1] [nM] | EC50 [2] [nM] | EC50 [3] | EC50 [5] [nM] | EC50 [6] [nM] | Structure (SMILES) | also measured
6 | 880 | 43 | Not Active | 260 | – | CCCCCCc1ccc(NC(=O)[C@H](N)COP(=O)(O)O)cc1.O=C(O)C(F)(F)F | EC50 [4]: Not Active
7 | – | – | Not Active | 58 | 450 | CCCCCCCCc1ccc(NC(=O)[C@H](N)COP(=O)(O)O)cc1.O=C(O)C(F)(F)F | –
8 | – | – | Not Active | 82 | – | CCCCCCCCc1ccc(NC(=O)[C@@H](N)COP(=O)(O)O)cc1.O=C(O)C(F)(F)F | EC50 [8]: 1500 nM
9 | – | 1610 | – | 397 | 862 | CCCCCCCCCCCCCCNC(=O)[C@@H](N)COP(=O)(O)O | EC50 [7]: 2680 nM
10 | – | > 5000 | – | – | – | CCCCCCCCCCCCCCNC(=O)[C@H](N)COP(=O)(O)O | –
